# Screens (PubChem)
# Runt-SMMHC FRET = inhibitors of RUNX1 Runt–CBFb-SMMHC binding, primary screen, biochemical, FRET, Cerulean-Runt, Venus-CBFb-SMMHC, uHTS; AID 1434, 2008; Runt-related transcription factor 1 (Homo sapiens) + Core-binding factor subunit beta …; 220,000 tested, 0.74% active; inhibition, % at 20 µM; Cerulean-Runt/Venus-CBFb-SMMHC FRET ratio 530/480, 1 h;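 active = mean inhibition across duplicate retests at 20 µM reaching about 50%, limit read from the data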;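 also: 0% = DMSO wells and 100% = wells with excess untagged CBFb-SMMHC; inhibitors lower the FRET ratio by blocking Runt binding to CBFb-SMMHC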
# RanGTP-Impb inh = inhibitors of RanGTP-importin-beta interaction, primary screen, biochemical, FRET, CFP-Ran, YFP-importin-beta, homogeneous | 300,000 tested, 1.1% active | inhibition, % (no concentration beside the values) | cell-free CFP-Ran/YFP-importin-beta FRET ratio | Ran GTPase (GTP-bound) - importin-beta complex;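 active = more than half of the replicate wells show a fall in the fluorescence ratio signal beyond about 16%, limit read from the data, passing the limit was not always enough; inconclusive = exactly half of the replicate wells pass the set limit; inactive = fewer than half of replicates pass the limit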;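 also: 0% = DMSO wells and 100% = Ran loaded with GDP instead of GTP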
# Wee1 stabilizer = Wee1 degradation inhibitors, primary screen, cell-based, HeLa, Wee1K328M-luciferase, luminescence | Wee1-like protein kinase (Homo sapiens), P30291 | HeLa Luc-Wee1K328M stability; 100% = proteasome inhibitor MG132 effect | reporter increase, % at 5 µM | 220,000 tested, 1.2% active;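 active = activation above the mean of all tested compounds plus 3 SD, set per screening run, cut at about 8.8% in these data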;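 also: cells exposed to compound for 20 h before luminescence read; 0% = DMSO alone and 100% = MG132 at 30 µM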
# KLK7 zymogen act = proKLK7 zymogen activators, primary screen, biochemical, fluorescence intensity. activation, % at 7 µM. Kallikrein-7 (Homo sapiens), P49862. purified proKLK7, EDANS-DABCYL substrate fluorescence; 100% is mature enzyme control, 0% vehicle. 370,000 tested, 0.9% active;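 active = activation above the mean of all tested compounds plus 3 SD, computed per campaign excluding outliers beyond control limits, cut at about 13% in these data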
# Target sequence (P49862 whole entry, looked up): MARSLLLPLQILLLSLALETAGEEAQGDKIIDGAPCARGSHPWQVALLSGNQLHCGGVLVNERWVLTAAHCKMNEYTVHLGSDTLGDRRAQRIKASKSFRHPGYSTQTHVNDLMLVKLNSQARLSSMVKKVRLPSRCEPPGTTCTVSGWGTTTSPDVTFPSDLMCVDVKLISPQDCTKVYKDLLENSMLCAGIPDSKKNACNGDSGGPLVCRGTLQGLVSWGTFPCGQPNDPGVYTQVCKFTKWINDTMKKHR
# AI-2 QS modul = Vibrio harveyi AI-2 quorum sensing modulators, primary screen, JMH597 strain, luminescence/OD600 ratio | Vibrio harveyi JMH597 AI-2 luminescence/OD600 ratio, 9 h; hits give low values; strain lacks LuxN and CqsS sensors; 0 = neutral-control median | activity change, % at 7.5 µM | 300,000 tested, 0.4% active; in the data active = activity change below about -75%, passing the limit was not always enough; inconclusive = no clear call, values can overlap the other calls;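 also: luminescence divided by OD600 gain over 9 h not by final OD600 alone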
# Runt-CBFb FRET = inhibitors of RUNX1 Runt–CBFb binding, primary screen, biochemical, FRET, Cerulean-Runt, Venus-CBFb, uHTS | inhibition, % at 20 µM | AID 1496, 2009 | 220,000 tested, 0.46% active | Cerulean-Runt/Venus-CBFb FRET ratio 530/480, 1 h;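 active = inhibition over about 50% at 20 µM in the single-dose screen, limit read from the data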;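 also: 0% = DMSO wells and 100% = excess unlabeled CBFb competitor control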
#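 Buffer or medium: Tris pH 7.5 buffer with BSA. Assay system: Cerulean-labeled Runt domain protein. Amount: each fluorescent fusion protein 100 nM. Read-out basis: loss of energy transfer signal. Incubation: 1 h compound exposure, room temperature. Probe or stimulus: Venus-CBFb binding partner, 100 nM. Detection: FRET, excitation 422 nm, emission at 530 and 480 nm.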
# Runt-CBFb TRFRET = inhibitors of RUNX1 Runt–CBFb binding, biochemical, TR-FRET | inhibition, % at 20 µM | shares compounds with Runt-CBFb FRET | TR-FRET RUNX1 Runt domain-CBFb binding | 480 tested, 20% active; in the data active = inhibition above about 40%
# YIC counter = YIC intramolecular FRET probe signal interference, dose response, counter-screen for RanGTP-importin-beta inhibitor project, biochemical, fluorescence FRET; IC50, µM; shares compounds with RanGTP-Impb inh; AID 435026, 2010; Purified YIC probe, intramolecular FRET ratio YFP/CFP; 1,000 tested, 40% active;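 active = fitted half-maximal inhibitory concentration no more than tenfold above the top dose tested; inconclusive = flat fit with 30 to 70% activity, or poor fit; inactive = half-maximal concentration beyond tenfold above the top dose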
# proKLK7 act conf = proKLK7 zymogen activators, confirmation, biochemical, fluorescence intensity, triplicate; shares compounds with KLK7 zymogen act; purified proKLK7, EDANS-DABCYL substrate fluorescence; scaled: vehicle 0, mature enzyme 100; activation, % at 7 µM; 3,200 tested, 68% active; AID 686949, 2013;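 active = activation, as change over the incubation, above the mean of all tested compounds plus 3 SD, cut at about 13% in these data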
# EDANS-DABCYL int = EDANS-DABCYL substrate optical interference, artefact control for kallikrein-7 zymogen activator project, biochemical, fluorescence intensity, high throughput; shares compounds with KLK7 zymogen act; no enzyme, 4 h; solvent 0%, active enzyme control 100%; activation, % at 7 µM; 3,200 tested, 80% active; AID 686952, 2013;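 active = activation above the all-compound mean plus 3 SD, ignoring values outside control-based bounds, cut at about 4.8% in these data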;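 also: value is the 4 h activation minus the activation read at time zero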
# An asterisk follows results filed as active; ? = inconclusive; / = not tested or not shown. A selection: hits, their analogues and other compounds. The true share with any hit is near 2.9%.
SMILES,Runt-SMMHC FRET,RanGTP-Impb inh,Wee1 stabilizer,KLK7 zymogen act,AI-2 QS modul,Runt-CBFb FRET,Runt-CBFb TRFRET,proKLK7 act conf,EDANS-DABCYL int,others
CN(C)CCCNS(=O)(=O)c1ccc(N2CCC(c3ccc(Cl)cc3)=N2)cc1,93*,27*,0,24*,-8,57*,-25,66*,62*,
Cc1ccc2ccccc2c1NC(=O)CNCc1ccccc1,/,/,/,0,/,/,/,/,/,
CCN(CC)c1ccc2cc(C(=O)c3cccs3)c(=O)oc2c1,/,/,/,-1,/,/,/,/,/,
CC1(C)NC(=O)N(CCCOc2ccccc2Br)C1=O,-3,2,-2,0,-6,1,/,/,/,
CCOCCCNC(=S)NCCNc1nc2c(C)cccc2cc1C#N,93*,21*,-3,/,2,68*,30,/,/,YIC counter=32*
C=CCn1c(N)c(C(=O)OC(C)(C)C)c2nc3ccccc3nc21,95*,29*,3,46*,-5,70*,-5,80*,71*,
Cn1c(C2=C(O)CN(Cc3ccccc3)C2=N)nc2ccccc21,-3,-5,1,0,17,-1,/,/,/,
CN1c2ccsc2C(O)=C(C(=S)Nc2ccccc2)S1(=O)=O,91*,89*,-2,-1,21,53*,34,/,/,
CC(=O)c1cccc(OCc2cc(C(=O)N(C)C(C)c3ccccn3)no2)c1 (configuration not stated),/,?,/,0,2,/,/,/,/,
O=C(Oc1cc2oc(=O)c3c(c2cc1Cl)CCCC3)c1ccco1,120*,-3,-2,55*,26,68*,36,397*,406*,
COc1ccc(NC(=O)CN2CCCCCC2)cc1OC,/,-1,/,0,/,/,/,/,/,
Cc1ccc(OC/C(=N\O)C(C)(C)C)c([N+](=O)[O-])c1,-2,-2,1,-1,16,-1,/,/,/,
Fc1cccc(CSc2nc3ncccc3[nH]2)c1,3,-1,-3,0,13,-2,/,/,/,
Cc1onc(-c2c(Cl)cccc2Cl)c1C(=O)NCC1CCCO1 (configuration not stated),3,-3,-1,1,16,-1,/,/,/,
N=c1oc2ccc3ccccc3c2cc1-c1nnc2n1CCCCC2,108*,/,1,63*,/,52*,-6,72*,72*,
C=CCn1c(N)c(C(=O)OC(C)CC)c2nc3ccccc3nc21 (configuration not stated),123*,35*,-2,69*,-2,66*,28,-33,-19,YIC counter=22*
COc1ccc(-n2c(O)c(/C=N/NS(=O)(=O)c3cc(C)ccc3C)c3ccccc3c2=O)cc1OC,-77,-2,3,10,8,-5,/,/,/,
COc1ccc(CNC(=O)c2ccc(-n3ccnc3)c3ccoc23)cc1OC,/,/,/,0,/,/,/,/,/,
COc1ccc(-c2c(C)sc(NC(=O)c3ccnn3C)c2C#N)cc1,18,25*,-3,1,-3,57*,-52,/,/,YIC counter=>50
O=C(N/N=C/c1sc2ccccc2c1O)c1cccc2ccccc12,-19,7,0,-1,?,-7,/,/,/,
COc1cc([N+](=O)[O-])ccc1NC(=S)NNC(=O)CCC(=O)Nc1ccccc1Cl,/,0,/,0,11,/,/,/,/,
CN(C)Cc1c(O)ccc2c3c(c(=O)oc12)CCCCC3,136*,20*,-1,48*,22,70*,4,57*,78*,YIC counter=22*
COCCOC(=O)C1=C(C)NC2=C(C(=O)CC(C)(C)C2)C1c1cccnc1 (configuration not stated),109*,11,7,18*,16,50*,19,39*,34*,
CC1(C(=O)NNC(=O)c2cccc([N+](=O)[O-])c2)CC1(Br)Br (configuration not stated),/,-2,/,0,1,/,/,/,/,
Cc1nc2ccc(S(=O)(=O)Nc3ccc(-c4nc5cccnc5s4)cc3)cc2s1,/,21*,-2,-45,14,74*,86*,/,/,YIC counter=39*
SMILES,Runt-SMMHC FRET,RanGTP-Impb inh,Wee1 stabilizer,KLK7 zymogen act,AI-2 QS modul,Runt-CBFb FRET,Runt-CBFb TRFRET,proKLK7 act conf,EDANS-DABCYL int,others
O=C(Oc1cc2oc(=O)c3c(c2cc1Cl)CCCC3)c1cccs1,133*,/,3,62*,41,76*,26,260*,223*,
CCCC(=O)N(c1ccc2oc(=O)sc2c1)S(=O)(=O)c1cccs1,32,/,-3,0,/,63*,10,/,/,
Cc1ccc(NC(=O)COC(=O)[C@H](C)NC(N)=O)c(C)c1,-1,7,-4,1,8,2,/,/,/,
COCC(C)OC(=O)c1c(N)n(CC(C)C)c2nc3ccccc3nc12 (configuration not stated),126*,21*,-2,59*,14,63*,33,-33,-30,YIC counter=26*
O=C(Oc1c(Br)cc(C(=S)N2CCOCC2)cc1Br)c1ccc(Cl)cc1,24,17*,-2,1,3,50*,-11,/,/,YIC counter=>50
Cc1cc(NC(=O)CCc2ccc(C)o2)no1,2,0,-2,0,11,4,/,/,/,
CC(C)OC(=O)c1c(N)n(CCCN2CCOCC2)c2nc3ccccc3nc12,84*,25*,5,28*,17,65*,32,9,7.4*,YIC counter=31*
